High-throughput results: PubChem BioAssay, several laboratories
An excerpt weighted towards active compounds, which were near 3.8% of everything screened.
CHO parental Ca: counter-screen: ATP calcium response change in parental CHO cells; parental CHO-K1, ATP-induced calcium, Fluo-8 fluorescence; inhibition, % at 5.6 µM; 0.63% of 330,000 active;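 active = inhibition above that plate's mean sample inhibition plus 3 SD, cut at about 26% in these data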;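 note: 0% = ATP-challenged DMSO wells and 100% = DMSO wells without ATP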
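Material – parental CHO cells · Reagent – ATP stimulus · Compound – single nominal dose of 5.6 µM per compound · Detection – Fluo-8 fluorescence · Read-out basis – percent inhibition of calcium signal · Controls – ATP-challenged DMSO wells low, unchallenged DMSO wells high · Repeats – no replicates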
MPTP inh: inhibitors of mitochondrial permeability transition pore | 1.4% of 360,000 active | AID 602449 | inhibition, % at 10 µM | isolated mouse mitochondria, Ca2+ swelling absorbance, 30 min;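 active = inhibition of 50% or more, scaled per plate between neutral and stimulator controls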;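 note: 0% = DMSO wells given calcium and 100% = 1 mM EGTA wells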
GPR7 antag: blocks human GPR7 receptor signaling. GPR7-expressing cells, fluorescence antagonist assay. inhibition, % at 4.4 µM. 1.1% of 290,000 active; in the data active = inhibition above about 16%, passing the limit was not always enough;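 note: cells stimulated with the agonist NPW; 0% = agonist with vehicle and 100% = vehicle without agonist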
Target sequence (P48145 whole entry, looked up): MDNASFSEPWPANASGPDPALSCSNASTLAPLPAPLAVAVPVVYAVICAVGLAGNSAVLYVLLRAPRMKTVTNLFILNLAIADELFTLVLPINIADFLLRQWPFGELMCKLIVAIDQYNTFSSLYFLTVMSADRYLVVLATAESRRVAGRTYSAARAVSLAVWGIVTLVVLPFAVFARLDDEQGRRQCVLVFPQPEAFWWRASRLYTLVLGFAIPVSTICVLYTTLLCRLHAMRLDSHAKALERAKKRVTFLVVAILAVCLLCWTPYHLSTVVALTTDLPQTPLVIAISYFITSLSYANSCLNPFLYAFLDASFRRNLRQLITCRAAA
OX1R antag-1: blocks the human orexin 1 receptor. OX1R-expressing cells, FRET antagonist read-out. inhibition, % at 6.6 µM. AID 485270. 1.8% of 330,000 active. O43613; in the data active = inhibition mostly above about 38%, no sharp cut-off; inactive = mostly below about 40%;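 note: 0% = agonist challenge alone and 100% = reference antagonist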
OX1R antag-2: antagonists of human orexin 1 receptor. O43613. CHO/OX1R cells, Fluo-8 calcium fluorescence, orexin A. inhibition, % at 5 µM. 0.43% of 330,000 active;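 active = inhibition above its plate's threshold, mean inhibition of all tested compounds on the plate plus 3 SD, cut at about 37% in these data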;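 note: 0% = orexin A challenge wells and 100% = SB-334867-A antagonist wells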
* = called active by the depositor.

`O=C(O)CNS(=O)(=O)c1ccc2c(c1)C(=O)c1cc(S(=O)(=O)NCC(=O)O)ccc1-2` gave MPTP inh -0.1 and GPR7 antag -26.3.
Screening CC(=O)NC(c1cccs1)c1cc(Cl)c2ccccc2c1O (stereo not given) returned CHO parental Ca -17.8, MPTP inh 3.6, OX1R antag-1 18.7 and OX1R antag-2 -10.3.
For CN(C(=O)CSc1nc2c(cnn2-c2ccccc2)c(=O)[nH]1)C1CCS(=O)(=O)C1 (stereo not given) the results were CHO parental Ca 4.3, GPR7 antag -17.3, OX1R antag-1 8.9 and OX1R antag-2 -3.9.
For O=C1Cc2cc(S(=O)(=O)Nc3ccccc3Cl)cc3c2N1CCC3 the results were CHO parental Ca -8.2, MPTP inh 1.1, GPR7 antag 4.2, OX1R antag-1 8.1 and OX1R antag-2 -20.0.
Screening O=C(NC1CC1)c1ccc2c(c1)C1C3CCC(C3)C1C(c1ccccc1)N2 (stereo not given) returned CHO parental Ca -30.0, MPTP inh -1.5, GPR7 antag 1.8, OX1R antag-1 8.2 and OX1R antag-2 -17.8.
For C/C(=N\NC(=O)C(=O)Nc1ccc(C)cc1)c1ccncc1 the results were CHO parental Ca -4.7, MPTP inh 1.3, GPR7 antag 4.5, OX1R antag-1 19.2 and OX1R antag-2 -26.6.
COCc1c(C(=O)NCC2COc3ccccc3O2)oc2ccccc12 (stereo not given) was read as CHO parental Ca -25.6, MPTP inh 1.5, OX1R antag-1 68.1* and OX1R antag-2 7.0.
For COc1ccc(-c2cnnc(N/N=C/c3ccc(O)c(O)c3)n2)cc1 the results were CHO parental Ca -0.1, MPTP inh 0.4, GPR7 antag 6.8, OX1R antag-1 75.3* and OX1R antag-2 -8.2.
`O=C(COC(=O)C1CCN(c2ccc(C(F)(F)F)cn2)CC1)Nc1cccc(F)c1` gave CHO parental Ca -2.4, MPTP inh 0.3, OX1R antag-1 14.7 and OX1R antag-2 -20.1.
`O=C(COc1ccc(Br)cc1)Nc1ccccc1C(=O)NC1CC1` gave CHO parental Ca 19.9, MPTP inh -2.3, OX1R antag-1 20.3 and OX1R antag-2 9.3.
For CCc1ccc(N(CC(=O)NCC2CCCO2)C(=O)CCC(=O)Nc2nccs2)cc1 (stereo not given) the results were CHO parental Ca -7.8, MPTP inh -0.1, GPR7 antag -9.1, OX1R antag-1 6.1 and OX1R antag-2 -15.4.
For C[C@@H]1NC(=O)c2cc([N+](=O)[O-])cc(I)c2OCC[C@@H](C(=O)NC(CC(=O)O)C(N)=O)NC(=O)[C@H](CC(N)=O)NC1=O (stereo not given in full) the results were CHO parental Ca 51.5*, GPR7 antag 2.8, OX1R antag-1 31.2 and OX1R antag-2 40.5.
CCOCCCNC(=O)C1CCC(CNS(=O)(=O)c2cccc3nsnc23)CC1 (stereo not given) was read as CHO parental Ca -7.2, MPTP inh 0.3, GPR7 antag -7.1, OX1R antag-1 52.9* and OX1R antag-2 -11.7.
For N=c1c(C(=O)NCCN2CCOCC2)cc2c(=O)n3ccccc3nc2n1CCc1ccccc1 the results were CHO parental Ca -7.3, MPTP inh -1.6, GPR7 antag 24.3, OX1R antag-1 62.4* and OX1R antag-2 1.5.
Screening O=C(Nc1ccc(S(=O)(=O)N2CCCC2)cc1)c1ccc([N+](=O)[O-])o1 returned CHO parental Ca -4.2, MPTP inh 0.3, OX1R antag-1 34.2* and OX1R antag-2 -5.8.
CCc1nnc(N/N=C/c2c(F)cccc2Cl)n1N was read as CHO parental Ca -5.7, MPTP inh -0.1, GPR7 antag -15.6, OX1R antag-1 71.4* and OX1R antag-2 -5.2.
`O=C1c2cccc3c(N4CCCCC4)ccc(c23)C(=O)N1c1ccccn1` gave CHO parental Ca 30.7, MPTP inh -0.3, GPR7 antag 4.4, OX1R antag-1 47.7 and OX1R antag-2 51.1*.
O=S(=O)(c1ccccc1)N1CCCc2ccccc21 was read as CHO parental Ca 3.3, GPR7 antag -12.0, OX1R antag-1 16.8 and OX1R antag-2 -13.6.
Screening N=c1c(-c2nc3ccccc3[nH]2)cc(C(=O)c2ccco2)nn1-c1ccccc1 returned CHO parental Ca -22.8, MPTP inh 12.8, GPR7 antag 9.6, OX1R antag-1 31.3 and OX1R antag-2 -31.1.
`O=C(O)c1ccc(Nc2ccc3nonc3c2[N+](=O)[O-])cc1` gave CHO parental Ca -6.7, MPTP inh 6.3, GPR7 antag -9.4, OX1R antag-1 57.0* and OX1R antag-2 9.4.
`O=C(N/N=C/C(Cl)=C/c1ccc([N+](=O)[O-])cc1)C(=O)Nc1cccc(C(=O)O)c1` gave CHO parental Ca 3.2, MPTP inh 1.6, GPR7 antag -5.0, OX1R antag-1 65.8* and OX1R antag-2 -16.5.
For Cc1ccc(S(=O)(=O)Nc2ccnc(-c3cccnc3)n2)cc1 the results were CHO parental Ca -6.8, MPTP inh 0.1, GPR7 antag 9.4, OX1R antag-1 7.7 and OX1R antag-2 3.0.
Cc1sc(NC(=O)Cc2ccc3c(c2)OCO3)nc1-c1ccc2c(c1)CCN2C(=O)c1ccc(F)cc1 was read as CHO parental Ca 5.7, MPTP inh 1.0, GPR7 antag 7.8, OX1R antag-1 0.6 and OX1R antag-2 3.9.
Cc1ccc(CN2CCN(CC(=O)N=Nc3c(O)[nH]c4ccccc34)CC2)cc1 was read as CHO parental Ca -27.2, MPTP inh 1.3, GPR7 antag -7.6, OX1R antag-1 65.6* and OX1R antag-2 -1.0.
`CC(=O)NCC1COc2ccccc2O1` (stereo not given) gave CHO parental Ca -10.0, MPTP inh 2.6, GPR7 antag -12.8, OX1R antag-1 2.1 and OX1R antag-2 -16.0.
`COc1ccc(Br)cc1CN1CCSCC1` gave CHO parental Ca -0.4, MPTP inh 1.3, GPR7 antag -19.8, OX1R antag-1 11.3 and OX1R antag-2 -3.0.
`O=Nc1c(O)n(Cc2ccc(Cl)c(Cl)c2)c2ccccc12` gave CHO parental Ca 37.9*, MPTP inh 20.9, GPR7 antag -8.6, OX1R antag-1 20.9 and OX1R antag-2 -4.2.
c1ccc2c(c1)CCN(c1ncnc3nc[nH]c13)C2 was read as CHO parental Ca -4.8, MPTP inh -0.1, GPR7 antag -4.2, OX1R antag-1 19.4 and OX1R antag-2 -6.6.
CCCCCCCC[n+]1cccc2c3ccccc3ccc21 was read as CHO parental Ca 63.2*, MPTP inh 43.0, GPR7 antag 67.2*, OX1R antag-1 19.8 and OX1R antag-2 35.6.
For Fc1ccc(-n2nnc(-c3cccnc3)n2)cc1 the results were CHO parental Ca -17.9, MPTP inh 1.2, GPR7 antag -9.3, OX1R antag-1 27.8 and OX1R antag-2 -11.9.
CCC(=O)NC(c1cc(Cl)c2ccccc2c1O)C1CC1 (stereo not given) was read as CHO parental Ca -12.9, MPTP inh 2.3, OX1R antag-1 62.9* and OX1R antag-2 45.2.
O=C(Cc1c(F)cccc1Cl)Nc1cccc(S(=O)(=O)NC2=NCCCCC2)c1 was read as CHO parental Ca -14.3, MPTP inh -1.1, OX1R antag-1 11.8 and OX1R antag-2 -14.8.
`c1ccc(C(c2ccccn2)c2ccccn2)cc1` gave CHO parental Ca -2.1, MPTP inh 11.2, GPR7 antag -1.8, OX1R antag-1 21.4 and OX1R antag-2 -8.4.
O=C(C[n+]1ccccc1)N/N=C/c1cc(Br)cc(Br)c1O was read as CHO parental Ca 4.5, MPTP inh -2.4, GPR7 antag 1.2, OX1R antag-1 29.0* and OX1R antag-2 -4.5.
O=C(CCNS(=O)(=O)c1ccccc1)N1CCN(c2ccccc2F)CC1 was read as CHO parental Ca -24.1, MPTP inh -0.7, GPR7 antag 1.7, OX1R antag-1 21.9 and OX1R antag-2 -14.3.
